“Also recorded” adds a separate entry of the source. No end group written: not given here.
Assays:
[1] = test system: LDHA; assay: Fluorescence polarization anisotropy binding to LDHA; set-up: species or system human; conditions: rhodamine B-labeled peptide, pH 7.2, 30 min on ice, n = 3
[2] = test system: LDHA; assay: LDHA kinetics and inhibition assay; type: biochemical, human; conditions: n = 3; for potency as compared to LDHA inhibitor FX11: 2 nM FLCN or 100 nM FLCN-10 versus 60 μM FX11, pH 7.0, 2 mM pyruvate; for mode of LDHA inhibition: 50 mM Tris-HCl pH 7.0, 2 mM pyruvate, varied NADH, 2 nM FLCN or 100 nM FLCN-10
Summary of the method: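 Reactions contained 50 mM Tris-HCl pH 7.0, 2 mM pyruvate and varied NADH, with test protein (2 nM), test peptide (100 nM) or reference inhibitor FX11 (60 μM). Triplicates, ≥2 independent assays. IC50 came from curve fitting; Ki came from Lineweaver–Burk analysis and IC50-to-Ki conversion.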

[3] = test system: dimeric LDHA; assay: LDHA activity, predominantly dimeric LDHA; type: biochemical, human; conditions: LDHA 10 ng/μl (predominantly dimeric), increasing amounts of FLCN protein or FLCN-10; n=3
[4] = test system: FLCN–LDHA complex; assay: FLCN-LDHA complex disruption in HEK293; type: cell-based, human; conditions: HEK293, exogenous addition, 6 h; n=3
Summary of the method: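 HEK293 cells were given exogenous lactate or pyruvate for 6 h. Lysates underwent anti-FLCN IP (antibody 1 h, then protein G agarose 2 h, 4 °C), four washes in lysis buffer, Laemmli elution and immunoblotting alongside whole-cell extracts. Three independent experiments.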

[5] = test system: pTyr10-LDHA; assay: LDHA activity; type: cell-based, human; conditions: rhodamine B-labeled peptides, pTyr10-LDHA normalized to NT; n=3
Summary of the method: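 HEK293 cells were treated with 1 μM rhodamine B-labeled peptides for 2 h. Whole-cell lysates were immunoblotted for pTyr10-LDHA, and band density was expressed as fold change versus untreated cells. n = 3.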

[6] = test system: LDHA; assay: Co-immunoprecipitation of FLCN with LDHA; type: binding, human; conditions: expressed in HEK293 cells, FLAG IP, immunoblot
Summary of the method: (§1)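 Lysates came from transfected HEK293 cells (24 h post-transfection) or, for endogenous FLCN IP, from LDHA or LDHB knockout HAP1 cells. Capture used anti-FLAG or anti-HA agarose (2 h, 4 °C) or anti-LDHA/anti-FLCN antibody (1 h) followed by protein G agarose (2 h, 4 °C). Beads were washed four times in NP40 lysis buffer, eluted in Laemmli buffer and immunoblotted.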

[7] = test system: LDHB; assay: Co-immunoprecipitation of FLCN with LDHB; type: binding, human; conditions: HEK293 cells, LDHB-FLAG IP; HAP1 cells
Summary of the method: as §1

[8] = test system: LDHA/LDHB chimeric constructs; assay: Co-IP of FLCN with LDHA/LDHB chimeric constructs; type: binding, human; conditions: HEK293, co-IP
[9] = test system: LDHA; assay: Cibacron Blue-agarose pulldown of LDHA; type: binding, human; conditions: HEK293 cells overexpressing FLCN; Cibacron blue agarose 1 h at 4 °C; n=3
Summary of the method: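 Lysates of HEK293 cells expressing empty vector or FLCN-FLAG were incubated with Cibacron Blue agarose for 1 h at 4 °C. LDHA was immunoblotted and the pulldown:input ratio was normalized to vector.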

[10] = test system: LDHA; assay: Native PAGE of LDHA oligomers; set-up: species or system human
Summary of the method: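 HEK293 cells were transiently transfected with pcDNA3 constructs (TransIT-2020) for 24 h and lysed. Lysates were mixed with non-denaturing loading buffer (250 mM Tris-HCl pH 6.8, 30% glycerol, 0.05% bromophenol blue; 5× stock) for 5 min at room temperature. Samples were resolved on Tris-HCl gels in native running buffer (25 mM Tris, 192 mM glycine).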

[11] = test system: UOK257 cells; assay: Extracellular acidification rate; type: cell-based, human; conditions: n = 8
Summary of the method: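 UOK257 cells were transfected at 50% confluency in 100-mm dishes (24 h), or left untransfected for peptide treatment. Cells were seeded at 1 × 10^5 per well 24 h before assay and treated immediately before measurement (peptide, 2 h). ECAR was read by Seahorse XF glycolytic stress test. Transfection n = 8, peptide n = 4 independent samples.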

[12] = test system: ccRCC cells; assay: Apoptosis in ccRCC cells on FLCN overexpression; type: cell-based, human; conditions: 786-O, Caki-1 and Caki-2, FLAG-tagged FLCN, immunoblot
[13] = test system: LDH; conditions: UOK257 lysates, 2 μg plasmid; n = 3
[14] = overexpression of FLCN in HEK293, native PAGE

## FLCN-10: decapeptide derived from the FLCN loop region; aa 219–228 (AQRMNTAFTP; also: rhodamine B label (position not given here))
[1]
  binding to LDHA (in words): greatly enhanced binding
[2]
  potency as compared to LDHA inhibitor FX11: greatly improved potency
  mode of LDHA inhibition: uncompetitively inhibits LDHA
[3]
  inhibition of dimeric LDHA: effectively inhibit dimeric

## CC(O)C(=O)O (centres unmarked) [lactate]
[4]
  effect on FLCN–LDHA complex: much milder effect on dissociation of LDHA from FLCN

## FLCN-1: peptide derived from aa 220–230 of FLCN (QRMNTAFTPFL; also: rhodamine B label (position not given here))
[1]
  binding to LDHA (in words): bound tightly to LDHA
[5]
  LDHA activity in HEK293 cells: effectively reduced LDHA activity

## CC(=O)C(=O)O [pyruvate]
[4]
  effect on FLCN–LDHA complex: disruption of the FLCN–LDHA complex

## folliculin [FLCN]
[2]
  potency as compared to LDHA inhibitor FX11: greatly improved potency
  mode of LDHA inhibition: uncompetitively inhibits LDHA; also recorded: uncompetitive inhibitor of LDHA
[3]
  inhibition of dimeric LDHA: effectively inhibit dimeric
[6]
  binding to LDHA (co-IP): specifically bound to LDHA
[7]
  binding to LDHB (co-IP): no interaction with LDHB was detected
[8]; NC chimeric construct
  binding to LDHA with both domains (NC) replaced by LDHB: completely abrogated FLCN interaction
[8]; chimeric constructs (first 22 / last 38 amino acids swapped)
  binding to LDHA with LDHB N domain or C domain individually: preserved binding
[9]
  LDHA binding to Cib-agarose: greatly diminished
[10]; dimer compared to tetramer
  preference for LDHA oligomeric state: prefers binding to the less active LDHA dimer
[10]; [14]
  effect on large oligomeric complexes of LDHA: decrease in large oligomeric complexes of LDHA
  formation of dimeric LDHA species (70 kDa): induces formation of a dimeric LDHA species
[11]; UOK257, 2 μg transfection
  ECAR, transfection of 2 μg plasmid: little effect
[11]; UOK257, 8 μg transfection
  ECAR, transfection of 8 μg plasmid: reduced ECAR to a similar level as the FLCN-replaced control cell line
[12]
  apoptosis in ccRCC on overexpression: induced apoptosis in ccRCC cells
[13]
  LDH activity after transfection of 2 μg: ~ 77%

From PMC9278990 (Nature structural & molecular biology, 2021)
